Test results from ChEMBL document CHEMBL3046200, “5-(2,6-difluorobenzyl)oxymethyl-5-methyl-3-(3-methylthiophen-2-yl)- 1,2-isoxazoline as a useful rice herbicide” (J Agric Food Chem, 2005).
Converted amounts (≈) assume the structure as drawn. The source made the active and inactive calls. The calls are words filed in the database; no cut-off is given here.

Assays:
[1] = tested on: Ludwigia prostrata; assay: Herbicidal activity against Ludwigia prostrata assessed as visual damage 125 g/ha measured after 3 weeks; assay type: functional, organism-based
Outline: (§1)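 Flooded greenhouse pot test with soil of 1.5% total carbon, pH 5.6. Eight annual weed species sown at 0.5–1.0 cm in one pot, under 3 cm water at 28–33 °C day and 20–26 °C night. Compound in acetone/water (50/50 v/v) added gently to the water surface at the stated rate 5 days after transplanting.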

[2] = tested on: Ludwigia prostrata; assay: Herbicidal activity against Ludwigia prostrata assessed as visual damage 250 g/ha measured after 3 weeks; assay type: functional, organism-based; outline: as §1
[3] = tested on: Ludwigia prostrata; assay: Herbicidal activity against Ludwigia prostrata assessed as visual damage 500 g/ha measured after 3 weeks; assay type: functional, organism-based; outline: as §1
[4] = tested on: Ludwigia prostrata; assay: Herbicidal activity against Ludwigia prostrata assessed as visual damage 1000 g/ha measured after 3 weeks; assay type: functional, organism-based; outline: as §1
[5] = tested on: Cyperus difformis; assay: Herbicidal activity against Cyperus difformis assessed as visual damage 62.5 g/ha measured after 3 weeks; assay type: functional, organism-based; outline: as §1
[6] = tested on: Cyperus difformis; assay: Herbicidal activity against Cyperus difformis assessed as visual damage 125 g/ha measured after 3 weeks; assay type: functional, organism-based; outline: as §1
[7] = tested on: Cyperus difformis; assay: Herbicidal activity against Cyperus difformis assessed as visual damage 250 g/ha measured after 3 weeks; assay type: functional, organism-based; outline: as §1
[8] = tested on: Cyperus difformis; assay: Herbicidal activity against Cyperus difformis assessed as visual damage 500 g/ha measured after 3 weeks; assay type: functional, organism-based; outline: as §1
[9] = tested on: Cyperus difformis; assay: Herbicidal activity against Cyperus difformis assessed as visual damage 1000 g/ha measured after 3 weeks; assay type: functional, organism-based; outline: as §1
[10] = tested on: Murdannia keisak; assay: Herbicidal activity against Murdannia keisak assessed as visual damage 62.5 g/ha measured after 3 weeks; assay type: functional, organism-based; outline: as §1
[11] = tested on: Murdannia keisak; assay: Herbicidal activity against Murdannia keisak assessed as visual damage 125 g/ha measured after 3 weeks; assay type: functional, organism-based; outline: as §1
[12] = tested on: Murdannia keisak; assay: Herbicidal activity against Murdannia keisak assessed as visual damage 250 g/ha measured after 3 weeks; assay type: functional, organism-based; outline: as §1
[13] = tested on: Rotala indica; assay: Herbicidal activity against Rotala indica assessed as visual damage 125 g/ha measured after 3 weeks; assay type: functional, organism-based; outline: as §1
[14] = tested on: Rotala indica; assay: Herbicidal activity against Rotala indica assessed as visual damage 250 g/ha measured after 3 weeks; assay type: functional, organism-based; outline: as §1
[15] = tested on: Rotala indica; assay: Herbicidal activity against Rotala indica assessed as visual damage 500 g/ha measured after 3 weeks; assay type: functional, organism-based; outline: as §1
[16] = tested on: Rotala indica; assay: Herbicidal activity against Rotala indica assessed as visual damage 1000 g/ha measured after 3 weeks; assay type: functional, organism-based; outline: as §1
[17] = tested on: Pontederia vaginalis; assay: Herbicidal activity against Monochoria vaginalis assessed as visual damage 125 g/ha measured after 3 weeks; assay type: functional, organism-based; outline: as §1
[18] = tested on: Pontederia vaginalis; assay: Herbicidal activity against Monochoria vaginalis assessed as visual damage 250 g/ha measured after 3 weeks; assay type: functional, organism-based; outline: as §1
[19] = tested on: Pontederia vaginalis; assay: Herbicidal activity against Monochoria vaginalis assessed as visual damage 500 g/ha measured after 3 weeks; assay type: functional, organism-based; outline: as §1
[20] = tested on: Pontederia vaginalis; assay: Herbicidal activity against Monochoria vaginalis assessed as visual damage 1000 g/ha measured after 3 weeks; assay type: functional, organism-based; outline: as §1
[21] = tested on: Schoenoplectiella juncoides; assay: Herbicidal activity against Schoenoplectiella juncoides assessed as visual damage 62.5 g/ha measured after 3 weeks; assay type: functional, organism-based; outline: as §1
[22] = tested on: Schoenoplectiella juncoides; assay: Herbicidal activity against Schoenoplectiella juncoides assessed as visual damage 125 g/ha measured after 3 weeks; assay type: functional, organism-based; outline: as §1
[23] = tested on: Schoenoplectiella juncoides; assay: Herbicidal activity against Schoenoplectiella juncoides assessed as visual damage 250 g/ha measured after 3 weeks; assay type: functional, organism-based; outline: as §1
[24] = tested on: Echinochloa oryzicola; assay: Herbicidal activity against Echinochloa oryzicola assessed as visual damage 125 g/ha measured after 3 weeks; assay type: functional, organism-based; outline: as §1
[25] = tested on: Echinochloa oryzicola; assay: Herbicidal activity against Echinochloa oryzicola assessed as visual damage 250 g/ha measured after 3 weeks; assay type: functional, organism-based; outline: as §1
[26] = tested on: Echinochloa oryzicola; assay: Herbicidal activity against Echinochloa oryzicola assessed as visual damage 500 g/ha measured after 3 weeks; assay type: functional, organism-based; outline: as §1
[27] = tested on: Echinochloa oryzicola; assay: Herbicidal activity against Echinochloa oryzicola assessed as visual damage 1000 g/ha measured after 3 weeks; assay type: functional, organism-based; outline: as §1
[28] = tested on: Oryza sativa; assay: Toxicity in transplanted Oryza sativa (rice) assessed as visual damage 62.5 g/ha measured after 5 days after transplanting; assay type: organism-based; conditions: in vivo, 120 h
Outline: (§2)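 Transplanted rice grown in flooded greenhouse pots (3 cm water; 28–33 °C day, 20–26 °C night; soil 1.5% total carbon, pH 5.6). Compound in acetone/water (50/50 v/v) applied to the water surface at the stated rate 5 days after transplanting. Injury scored visually on a 0–100 scale.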

[29] = tested on: Oryza sativa; assay: Toxicity in transplanted Oryza sativa (rice) assessed as visual damage 125 g/ha measured after 5 days after transplanting; assay type: organism-based; conditions: in vivo, 120 h; outline: as §2
[30] = tested on: Oryza sativa; assay: Toxicity in transplanted Oryza sativa (rice) assessed as visual damage 250 g/ha measured after 5 days after transplanting; assay type: organism-based; conditions: in vivo, 120 h; outline: as §2
[31] = tested on: Oryza sativa; assay: Toxicity in transplanted Oryza sativa (rice) assessed as visual damage 500 g/ha measured after 5 days after transplanting; assay type: organism-based; conditions: in vivo, 120 h; outline: as §2
[32] = tested on: Oryza sativa; assay: Toxicity in transplanted Oryza sativa (rice) assessed as visual damage 1000 g/ha measured after 5 days after transplanting; assay type: organism-based; conditions: in vivo, 120 h; outline: as §2
[33] = Genotoxicity in Cricetulus griseus lung fibroblast assessed as mutation; assay type: toxicity, cell-based; conditions: chinese hamster
Outline: (§3)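 CHL (Chinese hamster lung fibroblast) cells kept in minimum essential medium with 5% fetal bovine serum. Harvested with 0.2% trypsin, seeded onto 50-mm dishes, and grown at 37 °C in humidified 5% CO₂/95% air.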

[34] = Genotoxicity inCricetulus griseus lung fibroblast assessed as chromosome aberration; assay type: toxicity, cell-based, Cricetulus griseus; conditions: chinese hamster; outline: as §3
[35] = Aquatic toxicity in Oryzias latipes (Japanese medaka); assay type: organism-based; conditions: in vivo, other: aquatic exposure
Outline: (§4)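 Aquatic acute toxicity, given as LC50 in mg/L of test water.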

[36] = Aquatic toxicity in Daphnia magna; assay type: organism-based; conditions: in vivo, other: aquatic exposure; outline: as §4
[37] = Acute toxicity in Mus musculus (mouse); assay type: organism-based; conditions: in vivo
Outline: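 Acute toxicity in mice, given as LD50 in mg/kg.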

[38] = tested on: Echinochloa crus-galli; assay: Herbicidal activity against 4 leaf stage Echinochloa crus-galli (barnyard grass) (barnyardgrass) at 250 g/ha; assay type: functional, organism-based
[39] = tested on: Echinochloa crus-galli; assay: Herbicidal activity against 2 to 3 leaf stage Echinochloa crus-galli (barnyard grass) (barnyardgrass) at 62.5 g/ha; assay type: functional, organism-based
[40] = tested on: Ludwigia prostrata; assay: Herbicidal activity against Ludwigia prostrata assessed as visual damage 62.5 g/ha measured after 3 weeks; assay type: functional, organism-based; outline: as §1

With `Cc1ccsc1C1=NOC(C)(COCc2c(F)cccc2F)C1` (stereo not given) the Activity [1] was “Active”, the Activity [2] was “Active” and the Activity [3] was “Active”. For the same molecule, the Activity [4] was “Active”, the Activity [5] was “Active” and the Activity [6] was “Active”. For the same molecule, the Activity [7] was “Active”, the Activity [8] was “Active” and the Activity [9] was “Active”. For the same molecule, the Activity [10] was “inactive”, the Activity [11] was “inactive” and the Activity [12] was “inactive”. The Activity [13] was “Active”, the Activity [14] was “Active” and the Activity [15] was “Active”. For the same molecule, the Activity [16] was “Active”, the Activity [17] was “Active” and the Activity [18] was “Active”. The Activity [19] was “Active”, the Activity [20] was “Active” and the Activity [21] was “inactive”. The Activity [22] was “inactive”, the Activity [23] was “inactive” and the Activity [24] was “Active”. For the same molecule, the Activity [25] was “Active”, the Activity [26] was “Active” and the Activity [27] was “Active”. For the same molecule, the Activity [28] was “Non-toxic”, the Activity [29] was “Non-toxic” and the Activity [30] was “Non-toxic”. For the same molecule, the Activity [31] was “Non-toxic”, the Activity [32] was “Non-toxic” and the Activity [33] was “Non-toxic”. The Activity [34] was “Non-toxic”, the LC50 [35] was 1.9 µg/mL (≈ 5.63 µM) and the LC50 [36] was 2.7 µg/mL (≈ 8 µM). The LD50 [37] was 5000 mg/kg, the Activity [38] was “Active” and the Activity [39] was “Active”. For the same molecule, the Activity [40] was “Active”.
